According to publication PMC9035732 (Photoacoustics, 2022):

What was measured:
[1] = tested on: orthotopic human HCC xenograft tumors (SK-Hep1); assay type: in vivo, mouse; conditions: 1.75 h post-injection, mean±SD, n = 8 mice per group; λex = 785 nm
How it was run: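 Tumors were orthotopic SK-Hep1 xenografts in female athymic nude mice; the cells were first grown subcutaneously in the hind flank. Mice received IRDye800-labeled target or control peptide i.v. Other groups were pre-blocked with unlabeled peptide or given ICG. Paired white-light and fluorescence laparoscopic images were taken at 1.75 h post-injection. Ultrasound and MR confirmed tumor location.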

[2] = tested on: orthotopic human HCC xenograft tumors (SK-Hep1); experiment: In vivo photoacoustic imaging of orthotopic human HCC xenograft tumors; design: species or system mouse; conditions: intravenous, peptide 300 μM in 200 μL PBS; ICG 2.46 mg/kg; λex = 774 nm
How it was run: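 Mice were female athymic nude mice bearing orthotopic SK-Hep1 tumors, which were first established subcutaneously in the flank. IRDye800-labeled target or control peptide was given i.v. in 200 µL PBS. Blocking groups got unlabeled peptide injected beforehand, and ICG 2.46 mg/kg i.v. served as comparator. 3D photoacoustic images (excitation 774 nm) were taken before and at 0.5, 1, 1.5, 1.75, 2, 4 and 24 h. Intensity came from 2D maximum-intensity projections, with pre-injection images as background, and was expressed as tumor/background ratio.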

time of peak photoacoustic intensity in tumor post-injection [2]: not observed within 24 h
Compound: CC1(C)C(/C=C/C=C/C=C/C=C2\N(CCCCS(=O)(=O)O)c3ccc4ccccc4c3C2(C)C)=[N+](CCCCS(=O)(=O)[O-])c2ccc3ccccc3c21 [ICG, Indocyanine green]
mean T/B ratio, laparoscopic fluorescence imaging [1]: 0.87 ± 0.2
